Laboratory results as given in ChEMBL document CHEMBL3792280, “Design and synthesis of novel quinoxaline derivatives as potential candidates for treatment of multidrug-resistant and latent tuberculosis” (Bioorg Med Chem Lett, 2016).
≈ marks a conversion by molar mass, not a printed value.

Tests used:
[1] = system: Mycobacterium tuberculosis; test: Antimicrobial activity against non-replicating Mycobacterium tuberculosis H37Rv SRI 1345 assessed as inhibition of visual growth incubated for 7 days under anaerobic condition by low oxygen recovery assay; assay type: functional; conditions: H37Rv SRI 1345, 168 h
[2] = system: Mycobacterium tuberculosis; test: Antimicrobial activity against Mycobacterium tuberculosis H37Rv ATCC 27294 infected in mouse J774 cells assessed as log reduction in bacterial burden at 10 times MIC measured 7 days postinfection relative to control; assay type: functional
Summary of the method: (§1)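 Macrophages infected with H37Rv and treated at three concentrations 10-fold apart, chosen from the primary-screen H37Rv data. The middle concentration brackets the reported MIC, with the others ten-fold below and ten-fold above it. Read-out is log-reduction of intracellular bacterial burden.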

[3] = system: Mycobacterium tuberculosis; test: Antimicrobial activity against Mycobacterium tuberculosis H37Rv ATCC 27294 infected in mouse J774 cells assessed as log reduction in bacterial burden at 10 times lower MIC measured 7 days postinfection relative to control; assay type: functional; summary of the method: as §1
[4] = system: Mycobacterium tuberculosis; test: Antimicrobial activity against Mycobacterium tuberculosis H37Rv SRI 1345 assessed as growth inhibition at MIC after 7 days; assay type: functional
Summary of the method: (§2)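 MIC in µg/mL, retested on susceptible H37Rv (SRI 1345) in the same panel as single-drug-resistant strains: isoniazid-, rifampin- and ofloxacin-resistant. Percent inhibition recorded at the MIC concentration. Ratio taken as MIC H37Rv / MIC resistant strain.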

J774 [5] = test: Cytotoxicity against mouse J774 cells assessed as cell viability at 10 times MIC by MTT assay relative to control; assay type: cell-based
[6] = system: Mycobacterium tuberculosis; test: Antimicrobial activity against Mycobacterium tuberculosis H37Rv ATCC 27294 infected in mouse J774 cells assessed as growth inhibition at 10 times lower MIC measured 7 days postinfection; assay type: functional; summary of the method: as §1
[7] = system: Mycobacterium tuberculosis; test: Antimicrobial activity against Mycobacterium tuberculosis H37Rv SRI 1345 after 7 days; assay type: functional; conditions: H37Rv SRI 1345, 168 h; summary of the method: as §2
[8] = system: Mycobacterium tuberculosis; test: Antimicrobial activity against Mycobacterium tuberculosis H37Rv ATCC 27294 incubated for 7 days by BacTiter-Glo cell viability assay; assay type: functional, organism-based; conditions: for MIC: H37Rv ATCC 27294, 168 h; for IC50 / IC90: H37Rv ATCC 27294, BacTiter-Glo, 168 h
J774 [9] = test: Cytotoxicity against mouse J774 cells assessed as cell viability at 10 times lower MIC by MTT assay relative to control; assay type: cell-based
[10] = system: Mycobacterium tuberculosis; test: Antimicrobial activity against Mycobacterium tuberculosis H37Rv ATCC 27294 infected in mouse J774 cells assessed as log reduction in bacterial burden at 10 times lower MIC measured 7 days postinfection relative to rifampicin; assay type: functional; summary of the method: as §1
[11] = system: Mycobacterium tuberculosis; test: Antimicrobial activity against Mycobacterium tuberculosis H37Rv ATCC 27294 infected in mouse J774 cells assessed as log reduction in bacterial burden at MIC measured 7 days postinfection relative to control; assay type: functional; summary of the method: as §1
J774 [12] = test: Cytotoxicity against mouse J774 cells assessed as cell viability at MIC by MTT assay relative to control; assay type: cell-based
[13] = system: Mycobacterium tuberculosis; test: Antimicrobial activity against Mycobacterium tuberculosis H37Rv SRI 1345 assessed as inhibition of visual growth after 18 to 24 hrs; assay type: functional; conditions: read-out: MBC99.9
[14] = system: Mycobacterium tuberculosis; test: Ratio of MBC for Mycobacterium tuberculosis H37Rv SRI 1345 to MIC for Mycobacterium tuberculosis H37Rv SRI 1345; assay type: functional
Summary of the method: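 MBC read from colony-forming unit counts; ratio computed as MBC / MIC against H37Rv.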

SMILES	MIC [8] [µM]	IC50 [8] [µM]	IC90 [8] [µM]	other results
O=C(c1ccco1)c1c(C(F)(F)F)[n+]([O-])c2cc(Cl)c(N3CCOCC3)cc2[n+]1[O-]	3.1 (≈ 1.38 µg/mL)	1.2	2.1	MIC [1]: 0.25 µg/mL (≈ 0.563 µM); log reduction in bacterial burden [2]: 2.67; log reduction in bacterial burden [3]: 1.68; growth inhibition (GI) [4]: 61%; Activity (J774 [5]): 37%; growth inhibition (GI) [6]: >90%; MIC [7]: 2 µg/mL (≈ 4.51 µM); Activity (J774 [9]): 88%; Log reduction in bacterial burden relative to rifampicin [10]: 3; log reduction in bacterial burden [11]: 1.57
CC(=O)c1c(C(F)(F)F)nc2cc(F)c(N3CCSCC3)cc2[n+]1[O-]	3.1 (≈ 1.16 µg/mL)	1.3	1.8	MIC [1]: > 12 µg/mL; log reduction in bacterial burden [2]: 1.76; log reduction in bacterial burden [3]: 2.17; growth inhibition (GI) [4]: 51%; Activity (J774 [5]): 26%; Activity (J774 [12]): 81%; growth inhibition (GI) [6]: >99%; MIC [7]: 0.75 µg/mL (≈ 2 µM); Activity (J774 [9]): 70%; Log reduction in bacterial burden relative to rifampicin [10]: 3; log reduction in bacterial burden [11]: 1.66
Cc1ccc2c(c1)[n+]([O-])c(C(=O)/C=C/c1ccc([N+](=O)[O-])s1)c(C)[n+]2[O-]		> 100	> 100	
Cc1c(C(=O)/C=C/c2ccc([N+](=O)[O-])s2)[n+]([O-])c2cc(Cl)ccc2[n+]1[O-]	25 (≈ 9.79 µg/mL)	7.3	13	
CC(C)C(=O)c1c(C(F)(F)F)nc2cc(N3CCOCC3)c(N3CCOCC3)cc2[n+]1[O-]	25 (≈ 11.4 µg/mL)	8.3	17.9	
Cc1ccc2c(c1)[n+]([O-])c(C(=O)/C=C/c1ccccc1)c(C)[n+]2[O-]	25 (≈ 8.01 µg/mL)	7.2	14.7	
Cc1c(C(=O)/C=C/c2ccc([N+](=O)[O-])o2)[n+]([O-])c2cc(Cl)ccc2[n+]1[O-]	25 (≈ 9.39 µg/mL)	13.5	20.8	
Cc1c(C(=O)/C=C/c2ccc([N+](=O)[O-])o2)[n+]([O-])c2ccccc2[n+]1[O-]	25 (≈ 8.53 µg/mL)	17.3	24.6	
Cc1c(C(=O)/C=C/c2ccccc2)[n+]([O-])c2ccccc2[n+]1[O-]	12.5 (≈ 3.83 µg/mL)	5.8	11.5	
NCC[C@H](O)C(=O)N[C@@H]1C[C@H](N)[C@@H](O[C@H]2O[C@H](CN)[C@@H](O)[C@H](O)[C@H]2O)[C@H](O)[C@H]1O[C@H]1O[C@H](CO)[C@@H](O)[C@H](N)[C@H]1O [AMIKACIN]	0.2 (≈ 0.117 µg/mL)	0.102	0.141	
N[C@@H]1CONC1=O [CYCLOSERINE]	50 (≈ 5.1 µg/mL)	20.8	33.1	
CC[C@@H](CO)NCCN[C@@H](CC)CO [ETHAMBUTOL]	6.2 (≈ 1.27 µg/mL)	1.2	1.8	
NNC(=O)c1ccncc1 [ISONIAZID]	0.3 (≈ 0.0411 µg/mL)	0.1	0.2	
CCc1nc(N)nc(N)c1-c1ccc(Cl)cc1 [PYRIMETHAMINE]	50 (≈ 12.4 µg/mL)	23.6	36	
CO[C@H]1/C=C/O[C@@]2(C)Oc3c(C)c(O)c4c(O)c(c(/C=N/N5CCN(C)CC5)c(O)c4c3C2=O)NC(=O)/C(C)=C\C=C\[C@H](C)[C@H](O)[C@@H](C)[C@@H](O)[C@@H](C)[C@H](OC(C)=O)[C@@H]1C [RIFAMPIN]	0.04 (≈ 0.0329 µg/mL)	0.02	0.03	MIC [1]: 0.39 µg/mL (≈ 0.474 µM); log reduction in bacterial burden [2]: 2.68; log reduction in bacterial burden [3]: 0.48; growth inhibition (GI) [4]: 55%; Activity (J774 [5]): 80%; Activity (J774 [12]): 87%; MBC [13]: 0.78 µg/mL (≈ 0.948 µM); MIC [7]: 0.05 µg/mL (≈ 0.0608 µM); Ratio [14]: 15.6; Activity (J774 [9]): 93%; log reduction in bacterial burden [11]: 1.73
